Source: publication PMC3685407 (Neuropharmacology, 2013)
Where two headings read alike, the source gives them in different places.

Assays:
[1] = test system: forelimb use asymmetry in 6-OHDA lesioned rats; assay: Limb use asymmetry test; assay type: in vivo, rat; details: for % Contralateral limb use, nAChR compound: 5 min period, mean ± S.E.M of 5–9 rats
In short: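 Unilateral intracranial 6-OHDA lesions in rats (230–250 g). Forelimb use was rated over 5 min, once before and once 60 min after sc L-dopa plus benserazide (8.0 or 6.0 mg/kg plus 15 mg/kg, depending on study). The read-out was % contralateral limb use. Test compound was given by minipump or sc injection. In one study, testing was 4 wk after L-dopa treatment began.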

[2] = test system: L-dopa-induced AIMs in 6-OHDA lesioned rats; assay: L-dopa-induced AIMs in rats with severe unilateral 6-OHDA lesion; assay type: in vivo, rat; details: for AIM subtypes significantly affected by nAChR compounds: axial, oral, forelimb AIMs; for AIM subtypes significantly affected by nAChR compounds / Decrease in total AIM scores: severe dopaminergic lesion; for Decrease in total AIM scores: maximal decrease over the treatment periods, L-dopa 6 or 8 mg/kg plus benserazide 15 mg/kg sc; for Reduction in L-dopa-induced AIMs: range over the series, rats with severe nigrostriatal damage; for Total AIMs score: summary table, L-dopa 6 or 8 mg/kg plus benserazide, group not stated
[3] = biological target: human α7 nAChRs (Homo sapiens, UniProt P36544); assay: biochemical; assay type: binding
human α7 nAChRs, sequence (P36544 23-502): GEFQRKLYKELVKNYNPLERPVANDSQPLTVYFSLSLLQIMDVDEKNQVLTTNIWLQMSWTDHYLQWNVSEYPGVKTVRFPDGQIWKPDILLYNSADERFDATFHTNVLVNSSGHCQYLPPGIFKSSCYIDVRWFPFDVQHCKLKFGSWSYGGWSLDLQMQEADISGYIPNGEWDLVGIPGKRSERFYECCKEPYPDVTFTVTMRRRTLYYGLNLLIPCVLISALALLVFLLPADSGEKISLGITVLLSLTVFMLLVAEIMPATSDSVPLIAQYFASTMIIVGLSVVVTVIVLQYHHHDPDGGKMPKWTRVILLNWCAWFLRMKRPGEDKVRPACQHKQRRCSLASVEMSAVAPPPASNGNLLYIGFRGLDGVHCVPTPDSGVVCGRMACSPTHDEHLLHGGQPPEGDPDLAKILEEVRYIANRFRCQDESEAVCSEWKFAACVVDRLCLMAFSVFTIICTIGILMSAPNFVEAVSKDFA

[4] = biological target: muscle nAChRs (Homo sapiens, UniProt P02708+P07510+Q07001); assay: biochemical; assay type: binding
muscle nAChRs, sequence (P07510 23-517): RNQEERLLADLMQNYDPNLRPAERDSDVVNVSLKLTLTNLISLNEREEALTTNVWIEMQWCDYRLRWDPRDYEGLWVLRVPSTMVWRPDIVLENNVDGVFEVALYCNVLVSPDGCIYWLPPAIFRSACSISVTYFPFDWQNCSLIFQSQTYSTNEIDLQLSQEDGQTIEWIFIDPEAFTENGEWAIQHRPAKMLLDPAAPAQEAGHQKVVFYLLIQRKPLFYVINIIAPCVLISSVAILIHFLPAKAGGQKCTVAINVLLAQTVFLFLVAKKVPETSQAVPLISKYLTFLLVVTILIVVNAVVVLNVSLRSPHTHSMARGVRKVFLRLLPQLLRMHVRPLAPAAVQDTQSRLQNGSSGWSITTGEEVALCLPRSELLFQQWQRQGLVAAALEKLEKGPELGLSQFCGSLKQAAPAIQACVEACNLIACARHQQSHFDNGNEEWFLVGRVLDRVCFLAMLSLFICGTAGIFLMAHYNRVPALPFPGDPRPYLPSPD
muscle nAChRs, sequence (Q07001 22-517): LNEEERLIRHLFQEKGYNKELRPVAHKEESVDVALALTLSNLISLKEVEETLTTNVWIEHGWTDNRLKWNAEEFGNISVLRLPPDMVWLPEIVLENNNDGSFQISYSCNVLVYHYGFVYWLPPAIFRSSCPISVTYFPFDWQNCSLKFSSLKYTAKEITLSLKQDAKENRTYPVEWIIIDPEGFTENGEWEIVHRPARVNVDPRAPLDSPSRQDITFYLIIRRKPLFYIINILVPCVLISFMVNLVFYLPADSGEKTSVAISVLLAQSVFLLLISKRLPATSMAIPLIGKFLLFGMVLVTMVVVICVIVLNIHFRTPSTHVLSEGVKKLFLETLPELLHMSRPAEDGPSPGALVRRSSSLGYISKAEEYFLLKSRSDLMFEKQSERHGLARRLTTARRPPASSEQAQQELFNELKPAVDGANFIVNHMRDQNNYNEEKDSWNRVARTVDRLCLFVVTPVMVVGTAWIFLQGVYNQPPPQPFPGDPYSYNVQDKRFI
muscle nAChRs, sequence (P11230 24-501, further chain): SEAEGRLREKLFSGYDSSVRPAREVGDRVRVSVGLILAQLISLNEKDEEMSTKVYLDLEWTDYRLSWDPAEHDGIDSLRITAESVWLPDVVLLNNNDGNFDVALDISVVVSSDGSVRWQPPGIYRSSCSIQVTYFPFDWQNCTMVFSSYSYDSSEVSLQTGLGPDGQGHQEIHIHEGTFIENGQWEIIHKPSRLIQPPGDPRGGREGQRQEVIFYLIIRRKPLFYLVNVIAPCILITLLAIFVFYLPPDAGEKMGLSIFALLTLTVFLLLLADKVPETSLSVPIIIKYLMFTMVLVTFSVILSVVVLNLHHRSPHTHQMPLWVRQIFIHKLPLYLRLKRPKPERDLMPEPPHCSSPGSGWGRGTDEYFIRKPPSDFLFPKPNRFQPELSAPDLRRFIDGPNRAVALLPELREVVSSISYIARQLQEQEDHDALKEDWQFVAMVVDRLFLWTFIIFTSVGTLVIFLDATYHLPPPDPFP
muscle nAChRs, sequence (P02708 21-457): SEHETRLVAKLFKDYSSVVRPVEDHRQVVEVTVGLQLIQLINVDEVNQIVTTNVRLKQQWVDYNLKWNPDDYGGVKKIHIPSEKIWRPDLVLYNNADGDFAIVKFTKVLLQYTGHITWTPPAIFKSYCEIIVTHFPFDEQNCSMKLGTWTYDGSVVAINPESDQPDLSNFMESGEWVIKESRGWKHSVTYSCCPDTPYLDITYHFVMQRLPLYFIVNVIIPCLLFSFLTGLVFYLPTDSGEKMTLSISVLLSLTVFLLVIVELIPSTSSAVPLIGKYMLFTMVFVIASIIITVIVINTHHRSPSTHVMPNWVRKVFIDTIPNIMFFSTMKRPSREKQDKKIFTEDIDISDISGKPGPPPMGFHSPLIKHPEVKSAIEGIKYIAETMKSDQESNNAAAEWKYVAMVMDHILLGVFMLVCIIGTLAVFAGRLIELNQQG

[5] = biological target: human α3β4 nAChRs (Homo sapiens, UniProt P30926+P32297); assay: Competition membrane binding
human α3β4 nAChRs, sequence (P32297 32-505): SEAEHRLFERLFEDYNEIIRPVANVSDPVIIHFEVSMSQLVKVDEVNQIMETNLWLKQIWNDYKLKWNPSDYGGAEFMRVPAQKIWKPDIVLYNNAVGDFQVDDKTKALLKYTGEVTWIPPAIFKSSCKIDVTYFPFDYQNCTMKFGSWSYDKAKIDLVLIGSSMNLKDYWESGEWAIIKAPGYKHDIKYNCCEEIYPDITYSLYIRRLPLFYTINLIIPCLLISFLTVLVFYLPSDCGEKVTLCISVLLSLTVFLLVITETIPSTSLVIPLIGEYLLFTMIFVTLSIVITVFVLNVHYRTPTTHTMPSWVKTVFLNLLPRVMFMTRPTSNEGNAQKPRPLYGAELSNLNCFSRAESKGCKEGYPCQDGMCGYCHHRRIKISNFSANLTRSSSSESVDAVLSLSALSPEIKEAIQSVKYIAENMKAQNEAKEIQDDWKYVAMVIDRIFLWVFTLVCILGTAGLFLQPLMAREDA
human α3β4 nAChRs, sequence (P30926 22-498): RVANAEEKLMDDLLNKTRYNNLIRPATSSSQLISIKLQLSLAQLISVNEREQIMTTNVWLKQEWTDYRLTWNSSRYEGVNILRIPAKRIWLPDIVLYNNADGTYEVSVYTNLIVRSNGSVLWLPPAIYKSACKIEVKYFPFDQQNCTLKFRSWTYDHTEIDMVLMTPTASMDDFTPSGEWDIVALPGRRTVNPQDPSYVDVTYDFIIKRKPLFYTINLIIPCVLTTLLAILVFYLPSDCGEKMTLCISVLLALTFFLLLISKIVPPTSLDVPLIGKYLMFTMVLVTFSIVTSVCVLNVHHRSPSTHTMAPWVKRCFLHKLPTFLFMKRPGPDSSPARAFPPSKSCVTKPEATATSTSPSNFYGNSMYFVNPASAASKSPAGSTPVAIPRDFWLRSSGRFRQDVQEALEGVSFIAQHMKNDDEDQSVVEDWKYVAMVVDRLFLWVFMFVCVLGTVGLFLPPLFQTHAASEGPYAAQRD

[6] = test system: ^3H-dopamine release from rat striatal synaptosomes; details: read-out: EC50 for 3H-dopamine release; rat striatum; ref Zwart et al., 2008; cited from earlier work
[7] = test system: L-dopa-induced AIMs in parkinsonian rats; details: cited from earlier work
[8] = test system: L-dopa-induced AIMs in 6-OHDA lesioned rats; details: cited from earlier work
[9] = test system: L-dopa-induced dyskinesias in Parkinson’s disease patients; details: small clinical trial, ref http://www.neuraltus.com/pages/news.html; cited from earlier work
[10] = rats with severe dopaminergic lesions, ref Bordia et al., 2010

CN[C@@H](C)C/C=C/c1cncc(OC)c1 [TC-2696]
% Contralateral limb use, nAChR compound ([1]; OFF L-dopa (before L-dopa)): 3.27 ± 1.5%
% Contralateral limb use, nAChR compound ([1]; ON L-dopa (60 min after L-dopa)): 35.6 ± 13.1%
Effect on parkinsonism (forepaw asymmetry test) ([1]; result in words): no significant effect
Effect on L-dopa-induced AIMs ([2]; 1.0 mg/kg/d via minipump, L-dopa 8 mg/kg plus benserazide 15 mg/kg sc): fewer total L-dopa-induced AIMs
Effect on L-dopa-induced AIMs ([2]; […] via minipump, L-dopa 8 mg/kg plus benserazide): results similar to those at the 1.0 mg/kg/d dose of the compound, except for a significant decline in forelimb AIMs
AIM subtypes significantly affected by nAChR compounds [2]: Axial > forelimb
Decrease in total AIM scores [2]: 30%
Reduction in L-dopa-induced AIMs [2]: 23–32%
Total AIMs score [2]: ~75
Ki ([3]; read-out: Ki α7 nAChRs, membrane binding, 3H-epibatidine, average ± SEM): 85000 nM

OCCCCC#Cc1cncc(OC[C@@H]2CCN2)c1 [Sazetidine, 6-(5-(((S)-azetidin-2-yl)methoxy)pyridine-3-yl)hex-5-yn-1-ol]
Effect on L-dopa-induced AIMs ([2]; 0.5 mg/kg sc twice daily, L-dopa 8 mg/kg plus benserazide): no effect
Effect on L-dopa-induced AIMs ([2]; 1.0 mg/kg sc twice daily, L-dopa 8 mg/kg plus benserazide, P < 0.05): decline in total, oral and forelimb AIMs
Effect on L-dopa-induced AIMs ([2]; 2.0 mg/kg sc twice daily, compared with 1.0 mg/kg dose, data not shown): Results were similar
AIM subtypes significantly affected by nAChR compounds [2]: Oral = forelimb
Decrease in total AIM scores [2]: 23%
Reduction in L-dopa-induced AIMs [2]: 23–32%
Total AIMs score [2]: ~75
Ki [4]: 180 ± 84 nM
Ki [3]: 3300 nM
Ki [5]: 30 ± 2 nM
EC50 [6]: 1 nM

c1cncc(OC[C@@H]2CCN2)c1 [A85380]
Effect on L-dopa-induced AIMs ([7]; 6-OHDA lesioned rats, ref Huang et al., 2011b): reduced L-dopa-induced AIMs

CNC1(C)C2CCC(C2)C1(C)C (stereo not shown) [mecamylamine]
Effect on L-dopa-induced AIMs ([7]; parkinsonian rats, ref Bordia et al., 2010): attenuated AIMs

CN1CCC[C@H]1c1cccnc1 [Nicotine]
AIM subtypes significantly affected by nAChR compounds [8, 10]: Oral = forelimb
Decrease in total AIM scores [8, 10]: 35%
Total AIMs score [8, 10]: ~75
Ki [4]: 3500 nM
Persistence of the effect on L-dopa-induced AIMs with treatment ([7]; study ended at this time, ref Bordia et al., 2008, Bordia et al., 2010): at least 4 months
Effect on L-dopa-induced dyskinesias [9]: reduced several components of L-dopa-induced dyskinesias

c1cnc2cc3c(cc2n1)[C@@H]1CNC[C@H]3C1 [Varenicline]
Decrease in total AIM scores ([8]; severely lesioned rats, non-significant, ref Huang et al., 2011b): 10%
Total AIMs score ([8]; severely lesioned rats, ref Huang et al., 2011b): ~60
